Source: ChEMBL document CHEMBL3396991 (Eur J Med Chem, 2015)
One block for each compound: values may come before it.

Experiments:
[1] = biological target: Kappa-type opioid receptor (Rattus norvegicus, UniProt P34975); assay: Displacement of [3H]U69593 from rat recombinant kappa opioid receptor expressed in CHO cells after 60 mins; format: cell-based
Mu-type opioid receptor = Mu-type opioid receptor (Homo sapiens, UniProt P35372); assay: Displacement of [3H]diprenorphine from human recombinant mu opioid receptor expressed in HEK cells after 60 mins; format: cell-based, HEK293
[2] = biological target: Delta-type opioid receptor (Homo sapiens, UniProt P41143); assay: Displacement of [3H]DADLE from human recombinant delta opioid receptor expressed in HEK cells after 60 mins; format: cell-based, HEK293
[3] = Selectivity ratio of Ki for human recombinant mu opioid receptor to Ki for rat recombinant kappa opioid receptor
[4] = Selectivity ratio of Ki for human recombinant delta opioid receptor to Ki for rat recombinant kappa opioid receptor
Outline: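 Ratio of DOR Ki to KOR Ki. […] Both assays in 50 mM Tris pH 7.4 at room temperature, eight concentrations.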

[5] = biological target: Kappa-type opioid receptor (Homo sapiens, UniProt P41145); assay: Antagonist activity at kappa opioid receptor (unknown origin)
Homo sapiens [6] = organism: Homo sapiens; assay: Selectivity ratio of Ki for mu opioid receptor (unknown origin) to Ki for kappa opioid receptor (unknown origin)
Outline: (§1)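 Ratio of two Ki values from radioligand displacement. KOR: rat recombinant receptor in CHO cells, [³H]U69593 (1 nM), 60 min. MOR: human recombinant receptor in HEK cells, [³H]diprenorphine (0.4 nM), 120 min. Both in 50 mM Tris pH 7.4 at room temperature with eight test concentrations. Ki is the mean ± SD of at least three experiments.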

Homo sapiens [7] = organism: Homo sapiens; assay: Selectivity ratio of Ki for delta opioid receptor (unknown origin) to Ki for kappa opioid receptor (unknown origin)
Outline: as §1, with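 “DOR:” for “MOR:”, “receptor, [³H]DADLE (0.5” for “receptor in HEK cells, [³H]diprenorphine (0.4”, “three independent” for “three”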

Kappa-type opioid receptor (Rattus norvegicus, UniProt P34975), sequence (P34975 whole entry): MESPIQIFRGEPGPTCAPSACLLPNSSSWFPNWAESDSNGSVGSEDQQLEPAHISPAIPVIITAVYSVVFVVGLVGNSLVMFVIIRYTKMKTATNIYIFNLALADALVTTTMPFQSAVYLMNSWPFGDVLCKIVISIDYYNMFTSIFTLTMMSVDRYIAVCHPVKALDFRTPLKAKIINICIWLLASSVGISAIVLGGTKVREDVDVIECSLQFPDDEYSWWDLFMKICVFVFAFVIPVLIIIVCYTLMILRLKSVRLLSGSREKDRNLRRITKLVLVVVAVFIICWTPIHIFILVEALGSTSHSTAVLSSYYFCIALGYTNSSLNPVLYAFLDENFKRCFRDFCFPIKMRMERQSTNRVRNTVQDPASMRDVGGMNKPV
Mu-type opioid receptor, sequence (P35372 whole entry): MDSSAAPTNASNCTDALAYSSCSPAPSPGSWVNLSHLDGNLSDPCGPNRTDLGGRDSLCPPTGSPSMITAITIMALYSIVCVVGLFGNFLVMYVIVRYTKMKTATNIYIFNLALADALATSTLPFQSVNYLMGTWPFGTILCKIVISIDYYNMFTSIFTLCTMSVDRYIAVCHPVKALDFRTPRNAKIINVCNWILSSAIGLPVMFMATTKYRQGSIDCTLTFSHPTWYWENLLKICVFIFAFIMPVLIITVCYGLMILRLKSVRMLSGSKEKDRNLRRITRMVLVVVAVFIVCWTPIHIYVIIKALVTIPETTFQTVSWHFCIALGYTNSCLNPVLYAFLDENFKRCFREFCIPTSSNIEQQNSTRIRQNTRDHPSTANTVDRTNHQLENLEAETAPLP
Delta-type opioid receptor, sequence (P41143 whole entry): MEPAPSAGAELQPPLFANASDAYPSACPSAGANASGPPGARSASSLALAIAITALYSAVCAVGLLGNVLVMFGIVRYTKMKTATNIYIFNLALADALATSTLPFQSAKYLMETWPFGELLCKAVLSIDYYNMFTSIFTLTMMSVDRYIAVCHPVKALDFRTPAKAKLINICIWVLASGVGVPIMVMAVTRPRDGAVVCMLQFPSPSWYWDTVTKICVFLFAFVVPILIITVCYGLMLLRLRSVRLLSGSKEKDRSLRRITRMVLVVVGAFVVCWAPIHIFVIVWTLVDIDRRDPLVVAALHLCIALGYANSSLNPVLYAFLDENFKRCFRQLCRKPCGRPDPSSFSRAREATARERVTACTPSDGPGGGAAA
Kappa-type opioid receptor (Homo sapiens, UniProt P41145), sequence (P41145 whole entry): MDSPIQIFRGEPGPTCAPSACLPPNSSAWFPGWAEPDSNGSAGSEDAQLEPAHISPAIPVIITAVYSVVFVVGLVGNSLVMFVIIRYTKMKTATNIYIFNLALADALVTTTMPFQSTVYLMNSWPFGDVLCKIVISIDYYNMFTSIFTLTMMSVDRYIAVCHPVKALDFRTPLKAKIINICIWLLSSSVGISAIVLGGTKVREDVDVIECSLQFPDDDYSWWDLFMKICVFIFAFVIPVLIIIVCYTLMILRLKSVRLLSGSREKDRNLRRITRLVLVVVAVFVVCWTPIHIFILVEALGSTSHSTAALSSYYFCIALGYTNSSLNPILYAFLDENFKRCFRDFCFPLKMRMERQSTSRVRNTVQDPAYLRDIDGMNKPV

SMILES: CC(C)[C@@H](CN1CC[C@@](C)(c2cccc(O)c2)[C@@H](C)C1)NC(=O)[C@H]1Cc2ccc(O)cc2CN1CCCF
Ki [1]: 1.62 nM
Ki (Mu-type opioid receptor): 19.6 nM
Ki [2]: 254 nM
Ratio Ki [3]: 12.2
Ratio Ki [4]: 159

SMILES: CC(C)[C@@H](CN1CC[C@@](C)(c2cccc(O)c2)[C@@H](C)C1)NC(=O)[C@H]1Cc2ccc(OCCCF)cc2CN1
Ki [1]: 8.19 nM
Ki (Mu-type opioid receptor): 57.5 nM
Ki [2]: 72.9 nM
Ratio Ki [3]: 7
Ratio Ki [4]: 8.9

SMILES: CC(C)[C@@H](CN1CC[C@@](C)(c2cccc(O)c2)[C@@H](C)C1)NC(=O)[C@H]1Cc2ccc(O)cc2CN1 [JDTIC]
Ki [1]: 0.32 nM

SMILES: CC(C)[C@@H](CN1CC[C@@](C)(c2cccc(O)c2)[C@@H](C)C1)NC(=O)[C@H]1Cc2ccc(OCCF)cc2CN1
Ki [1]: 24 nM
Ki (Mu-type opioid receptor): 63.1 nM
Ki [2]: 81.3 nM
Ratio Ki [3]: 2.6
Ratio Ki [4]: 3.4

Ki [5]: 0.8 nM
Ratio Ki (Homo sapiens [6]): 30
Ratio Ki (Homo sapiens [7]): 194
SMILES: Cc1cc(C)cc([C@@H]2CCCN2Cc2ccc(Oc3ccc(C(N)=O)cc3F)cc2)c1 [ATICAPRANT]

SMILES: CC(C)[C@@H](CN1CC[C@@](C)(c2cccc(O)c2)[C@@H](C)C1)NC(=O)[C@H]1Cc2ccc(O)cc2CN1CCF
Ki [1]: 5.51 nM
Ki (Mu-type opioid receptor): 13.2 nM
Ki [2]: 72.8 nM
Ratio Ki [3]: 2.4
Ratio Ki [4]: 13.2
